Measured values as given in article PMC10335114 (RSC Advances, 2023).

Experiments:
Assay type in all cases: biochemical
[1] = target: T1, h-NTPDase8 (Homo sapiens, UniProt Q5MY95); assay: h-NTPDase8 enzyme inhibition, malachite green assay; conditions: for inhibition at 100 µM: read-out: h-NTPDase8 % inhibition ± S.D
T1 sequence (Q5MY95 1-495): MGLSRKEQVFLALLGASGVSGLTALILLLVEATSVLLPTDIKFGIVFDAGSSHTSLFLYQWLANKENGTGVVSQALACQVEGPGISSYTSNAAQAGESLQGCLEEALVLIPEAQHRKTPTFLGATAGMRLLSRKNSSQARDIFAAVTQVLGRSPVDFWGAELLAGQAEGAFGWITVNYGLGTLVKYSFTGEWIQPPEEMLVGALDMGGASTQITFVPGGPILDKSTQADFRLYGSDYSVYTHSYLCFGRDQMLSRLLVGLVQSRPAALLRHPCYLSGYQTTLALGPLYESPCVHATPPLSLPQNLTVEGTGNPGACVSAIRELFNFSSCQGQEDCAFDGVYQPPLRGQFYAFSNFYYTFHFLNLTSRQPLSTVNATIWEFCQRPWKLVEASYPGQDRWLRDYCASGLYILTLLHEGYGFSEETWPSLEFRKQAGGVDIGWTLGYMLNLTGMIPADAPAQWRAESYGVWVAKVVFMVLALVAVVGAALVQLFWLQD
How it was run: (§1)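 Malachite green assay in 50 mM Tris-HCl, 5 mM CaCl2, pH 7.4. Test compound at 100 μM, in triplicate, incubated 10 min with enzyme: h-NTPDase1 12 ng, h-NTPDase2 37 ng, h-NTPDase3 43 ng, h-NTPDase8 63 ng. Plate read at 630 nm, then substrate (100 μM) added and incubated 15 min at 37 °C. Malachite green reagent added and reading taken up to 6 min.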

[2] = target: T2, h-NTPDase1 (Homo sapiens, UniProt P49961); assay: h-NTPDase1 enzyme inhibition, malachite green assay; conditions: for inhibition at 100 µM: read-out: h-NTPDase1 % inhibition ± S.D
T2 sequence (P49961 1-510): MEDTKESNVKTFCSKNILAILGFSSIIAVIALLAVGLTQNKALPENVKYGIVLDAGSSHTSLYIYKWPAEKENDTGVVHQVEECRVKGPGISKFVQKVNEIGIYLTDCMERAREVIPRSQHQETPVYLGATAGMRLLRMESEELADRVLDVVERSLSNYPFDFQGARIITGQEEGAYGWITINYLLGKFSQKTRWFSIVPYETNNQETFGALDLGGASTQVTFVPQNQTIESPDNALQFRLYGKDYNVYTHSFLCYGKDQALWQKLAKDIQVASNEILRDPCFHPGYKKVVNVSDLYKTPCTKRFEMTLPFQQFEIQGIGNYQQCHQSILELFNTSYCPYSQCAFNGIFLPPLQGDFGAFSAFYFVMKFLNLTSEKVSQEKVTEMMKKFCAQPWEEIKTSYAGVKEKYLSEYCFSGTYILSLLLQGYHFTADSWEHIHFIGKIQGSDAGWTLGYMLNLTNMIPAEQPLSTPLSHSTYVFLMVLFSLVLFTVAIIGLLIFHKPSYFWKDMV
How it was run: as §1

[3] = target: T3, h-NTPDase3 (Homo sapiens, UniProt O75355); assay: h-NTPDase3 enzyme inhibition, malachite green assay
T3 sequence (O75355 1-529): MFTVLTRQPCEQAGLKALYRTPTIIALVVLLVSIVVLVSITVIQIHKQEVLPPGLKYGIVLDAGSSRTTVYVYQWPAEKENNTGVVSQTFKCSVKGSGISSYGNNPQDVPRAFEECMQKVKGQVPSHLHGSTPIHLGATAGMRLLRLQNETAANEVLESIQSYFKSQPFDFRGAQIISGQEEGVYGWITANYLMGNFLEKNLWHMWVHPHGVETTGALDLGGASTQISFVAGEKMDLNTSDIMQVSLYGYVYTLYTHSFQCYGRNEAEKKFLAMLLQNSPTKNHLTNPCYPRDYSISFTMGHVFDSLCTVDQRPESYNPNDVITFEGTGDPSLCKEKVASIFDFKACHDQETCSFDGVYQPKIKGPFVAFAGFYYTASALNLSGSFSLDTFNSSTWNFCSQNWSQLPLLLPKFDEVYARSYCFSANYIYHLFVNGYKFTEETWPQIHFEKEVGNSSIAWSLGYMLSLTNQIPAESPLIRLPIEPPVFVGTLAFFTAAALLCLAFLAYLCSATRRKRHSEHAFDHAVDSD
How it was run: as §1

[4] = target: T4, h-NTPDase2 (Homo sapiens, UniProt Q9Y5L3); assay: h-NTPDase2 enzyme inhibition, malachite green assay; conditions: for inhibition at 100 µM: read-out: h-NTPDase2 % inhibition ± S.D; for h-NTPDase2 IC50 ± SEM: triplicate, determined for compounds with over 50% inhibition at 100 μM
T4 sequence (Q9Y5L3 1-495): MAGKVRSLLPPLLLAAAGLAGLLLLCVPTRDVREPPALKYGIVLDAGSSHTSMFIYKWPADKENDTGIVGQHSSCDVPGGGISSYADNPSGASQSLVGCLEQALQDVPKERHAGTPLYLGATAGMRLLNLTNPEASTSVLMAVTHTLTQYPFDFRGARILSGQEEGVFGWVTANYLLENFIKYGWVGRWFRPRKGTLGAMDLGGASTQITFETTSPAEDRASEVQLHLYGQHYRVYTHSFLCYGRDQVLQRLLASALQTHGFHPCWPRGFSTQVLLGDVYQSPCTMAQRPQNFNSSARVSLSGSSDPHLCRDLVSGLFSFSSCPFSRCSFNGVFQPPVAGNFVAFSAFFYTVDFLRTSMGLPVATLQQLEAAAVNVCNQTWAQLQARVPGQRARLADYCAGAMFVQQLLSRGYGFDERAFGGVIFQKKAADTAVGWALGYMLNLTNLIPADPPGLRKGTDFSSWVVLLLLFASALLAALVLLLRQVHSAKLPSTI
How it was run: as §1

Structure (SMILES)	IC50 [1]	inhibition at 100 µM [2]	inhibition at 100 µM ([3]; read-out: h-NTPDase3 % inhibition ± S.D)	inhibition at 100 µM [4]	inhibition at 100 µM [1]	IC50 [2]	IC50 [3]	IC50 [4]	h-NTPDase2 IC50 ± SEM [4]
O=C(O)c1cc(S(=O)(=O)NC2CC2)ccc1Cl [2d, 2-chloro-5-(N-cyclopropylsulfamoyl)benzoic acid]	280 ± 70 nM	3 ± 1.2%	41 ± 1.4%	19 ± 0.9%					
COc1ccc(NC(=O)c2cccc(S(=O)(=O)N3CCOCC3)c2)cc1 [3f, N-(4-methoxyphenyl)-3-(morpholinosulfonyl)benzamide]					29 ± 4.5%	> 100000 nM	6710 ± 40 nM	270 ± 80 nM	sub-micromolar
O=C(c1cc(S(=O)(=O)Nc2ccc(Br)cc2)ccc1Cl)N1CCOCC1 [3i, N-(4-bromophenyl)-4-chloro-3-(morpholine-4-carbonyl)benzenesulfonamide]				43 ± 1.4%	32 ± 3.5%	2880 ± 130 nM	720 ± 110 nM		
COc1ccc(NC(=O)c2cc(S(=O)(=O)NCc3ccccc3)ccc2Cl)cc1 [3j, 5-(N-benzylsulfamoyl)-2-chloro-N-(4-methoxyphenyl)benzamide]		37 ± 1.3%			36 ± 1.7%		3160 ± 120 nM	290 ± 70 nM	sub-micromolar
O=C(NC1CC1)c1cc(S(=O)(=O)NC2CC2)ccc1Cl [4d, 2-chloro-N-cyclopropyl-5-(N-cyclopropylsulfamoyl)benzamide]	2460 ± 90 nM	36 ± 2.4%					200 ± 70 nM	130 ± 10 nM	sub-micromolar
Cc1ccc(C(=O)Nc2ccc(S(=O)(=O)O)c3cc(S(=O)(=O)O)cc(S(=O)(=O)O)c23)cc1NC(=O)c1cccc(NC(=O)Nc2cccc(C(=O)Nc3cc(C(=O)Nc4ccc(S(=O)(=O)O)c5cc(S(=O)(=O)O)cc(S(=O)(=O)O)c45)ccc3C)c2)c1 [Suramin, reference compound]	101000 ± 2340 nM								
